Measurements taken from paper PMC5656813 (Arthritis & Rheumatology (Hoboken, N.j.), 2017).
One block for each compound: values may come before it.

Legend:
[1] = Studies 1 and 2, steady‐state plasma PK of filgotinib and its major metabolite; format: in vivo, human; details: for Tmax of major metabolite, steady state: median (range)
Outline: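 RA patients on stable methotrexate took oral test compound or placebo capsules for 4 weeks: 200 mg once daily or 100 mg twice daily (study 1), or 30, 75, 150 or 300 mg once daily (study 2). In a subset (12 and 15 patients), plasma parent and major metabolite were sampled predose and 1, 2, 3, 5 and 8 h after the morning dose, at week 2 or 4. Descriptive statistics were calculated by dose.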

[2] = tested on: JAK‐1; details: cited from earlier work
[3] = cited from earlier work
[4] = tested on: patients with RA who had had an insufficient response to MTX; details: cited from earlier work
[5] = after filgotinib 30 mg once daily, study 2, arithmetic mean (coefficient of variation)
[6] = after filgotinib 75 mg once daily, study 2, arithmetic mean
[7] = after filgotinib 100 mg twice daily, study 1, arithmetic mean (coefficient of variation)
[8] = after filgotinib 150 mg once daily, study 2, arithmetic mean (coefficient of variation)
[9] = after filgotinib 200 mg once daily, study 1, arithmetic mean (coefficient of variation)
[10] = after filgotinib 300 mg once daily, study 2, arithmetic mean (coefficient of variation)

dose proportionality of PK ([1]; 30–300 mg range): essentially dose proportional
AUCtau of major metabolite, steady state [1, 5]: 11.2 (52.2) μg.hour/ml
Cmax of major metabolite, steady state [1, 5]: 0.582 (48.5) μg/ml
Tmax of major metabolite, steady state ([1]; after filgotinib 30 mg once daily, study 2): 5 (1–8) hours
AUCtau of major metabolite, steady state [1, 6]: 26.0 µg·h/mL
Cmax of major metabolite, steady state [1, 6]: 1.46 µg/mL
Tmax of major metabolite, steady state ([1]; after filgotinib 75 mg once daily, study 2): 5.5 (3–8) hours
AUCtau of major metabolite, steady state [1, 7]: 33.1 (26.3) μg.hour/ml
Cmax of major metabolite, steady state [1, 7]: 3.18 (25.0) μg/ml
Tmax of major metabolite, steady state ([1]; after filgotinib 100 mg twice daily, study 1): 2 (0–5) hours
AUCtau of major metabolite, steady state [1, 8]: 75.9 (31.0) μg.hour/ml
Cmax of major metabolite, steady state [1, 8]: 3.79 (26.5) μg/ml
Tmax of major metabolite, steady state ([1]; after filgotinib 150 mg once daily, study 2): 3 (2–5) hours
AUCtau of major metabolite, steady state [1, 9]: 71.8 (31.3) μg.hour/ml
Cmax of major metabolite, steady state [1, 9]: 3.77 (23.6) μg/ml
Tmax of major metabolite, steady state ([1]; after filgotinib 200 mg once daily, study 1): 3 (1–5) hours
AUCtau of major metabolite, steady state [1, 10]: 93.9 (20.4) μg.hour/ml
Cmax of major metabolite, steady state [1, 10]: 4.62 (9.98) μg/ml
Tmax of major metabolite, steady state ([1]; after filgotinib 300 mg once daily, study 2): 3 (3–8) hours
time of dosing to attain steady state ([1]; in vivo): ≤ 4 days
exposure to major metabolite, higher than exposure to parent filgotinib ([1]; steady state, 75–300 mg dose range): 13 fold
SMILES: Nc1nc2cccc(-c3ccc(CN4CCS(=O)(=O)CC4)cc3)n2n1 [major metabolite]
JAK‐1 inhibition potency of metabolite, lower than filgotinib [2]: ~10 fold
half‐life [3]: ~24 h
overall exposure of metabolite, higher than that of filgotinib ([3]; in humans): ~15 fold

SMILES: CC[C@@H]1CN(C(=O)NCC(F)(F)F)C[C@@H]1c1cnc2cnc3[nH]ccc3n12 [ABT‐494]
effect on natural killer (NK) cells [4]: decreased
effect on hemoglobin ([4]; middle and higher doses, within 4 weeks): decline in hemoglobin
